Compound activity as filed in PubChem BioAssay.
A selection: hits, their analogues and other compounds. The true share with any hit is near 1.4%.
IDE act = IDE (human) activation, cell-based | HEK cells, FAbeta-B cleavage, fluorescence polarization; 0% vehicle, 100% cell-free pure enzyme wells | activation, % at 5.96 µM | actives 0.073% (n = 340,000);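 active means activation above the mean of all tested compounds plus 3 SD, set per screening campaign, cut at about 17% in these data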
Target sequence (P14735 whole entry, looked up): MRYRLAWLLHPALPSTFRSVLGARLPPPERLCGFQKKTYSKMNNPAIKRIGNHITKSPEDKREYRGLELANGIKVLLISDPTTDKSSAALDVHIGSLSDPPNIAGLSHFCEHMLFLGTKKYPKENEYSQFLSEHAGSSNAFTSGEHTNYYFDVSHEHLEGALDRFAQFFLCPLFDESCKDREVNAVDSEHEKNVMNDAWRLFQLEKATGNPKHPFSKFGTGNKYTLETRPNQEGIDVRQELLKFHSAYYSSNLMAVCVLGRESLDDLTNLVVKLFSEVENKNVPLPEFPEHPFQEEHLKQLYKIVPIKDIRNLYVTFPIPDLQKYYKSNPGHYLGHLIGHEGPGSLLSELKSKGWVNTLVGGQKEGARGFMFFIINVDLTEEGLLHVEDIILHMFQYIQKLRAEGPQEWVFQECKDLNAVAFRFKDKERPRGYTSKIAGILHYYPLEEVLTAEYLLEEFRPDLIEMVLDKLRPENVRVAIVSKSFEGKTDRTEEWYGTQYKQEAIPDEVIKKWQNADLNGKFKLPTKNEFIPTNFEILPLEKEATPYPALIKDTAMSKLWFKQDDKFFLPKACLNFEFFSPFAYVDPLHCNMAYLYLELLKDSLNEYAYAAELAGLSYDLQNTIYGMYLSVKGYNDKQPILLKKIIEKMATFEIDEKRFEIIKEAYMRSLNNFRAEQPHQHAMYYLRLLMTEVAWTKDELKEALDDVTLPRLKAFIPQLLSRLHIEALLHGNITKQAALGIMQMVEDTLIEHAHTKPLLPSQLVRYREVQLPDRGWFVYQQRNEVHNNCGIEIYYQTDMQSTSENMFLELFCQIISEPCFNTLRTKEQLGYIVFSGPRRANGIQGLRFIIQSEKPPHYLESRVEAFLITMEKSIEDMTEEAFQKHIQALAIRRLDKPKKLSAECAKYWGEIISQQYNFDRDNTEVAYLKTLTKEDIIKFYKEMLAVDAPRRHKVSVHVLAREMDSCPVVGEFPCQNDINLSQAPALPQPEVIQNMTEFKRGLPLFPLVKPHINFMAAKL
CSN deneddyl inh = inhibitors of human CSN-mediated cullin deneddylation. Q92905. Purified CSN, SCF-Nedd8-OG deneddylation, fluorescence polarization. inhibition, % at 12.5 µM. actives 0.38% (n = 360,000). AID 651999;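 active means pattern-corrected inhibition above about 35%, with an unprinted fluorescence ratio check between 0.5 and 1.5, limit read from the data, passing the limit was not always enough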
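Test system: purified human Csn5 enzyme expressed in HEK293T cells. Amount: 0.24 nM enzyme. Reagent: SCFSkp2-Nedd8OG substrate at 10 nM final. Schedule: 90 min incubation of compound, enzyme and substrate at room temperature. Detection: fluorescence polarization. Read-out: % inhibition of substrate cleavage by Csn5.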
TPT1 inh = blocks Candida albicans tRNA 2'-phosphotransferase | actives 0.81% (n = 300,000) | AID 1962 | recombinant caTPT1, FP RNA substrate dephosphorylation | inhibition, % at 5 µM;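 active means inhibition above the mean of all tested compounds plus 3 SD, set per screening campaign, cut at about 24% in these data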
IDE cell inh = inhibits human insulin-degrading enzyme in HEK cells. AID 434962. FAbetaB cleavage, fluorescence polarization. P14735. inhibition, % at 5.59 µM. actives 0.41% (n = 320,000);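 active means percent inhibition above the average of all tested compounds plus 3 SD, set per screening campaign, cut at about 16% in these data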;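 further: IDE supplied by intact live HEK cells; FP after avidin binding of uncleaved biotin substrate so inhibition keeps polarization high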
HNF4A DNA FP = change in binding of human HNF4 alpha to DNA; actives 0.3% (n = 360,000); HNF4a-FITC DNA binding, fluorescence polarization, 1 h; P41235; activity change, % at 10 µM; in the data active means activity change above about 30%, passing the limit was not always enough
HNF4A confirm = change in binding of human HNF4 alpha to DNA, retest; shares compounds with HNF4A DNA FP; HNF4A-FITC DNA binding, fluorescence polarization, 1 h; activity change, % at 12.5 µM; actives 99% (n = 210); AID 1224897; call rule not given here
Each line names hits and unclear results; the compound was inactive in the other large screens (follow-up assays come after a bar, where shown).

O=C(CSc1nc2ccccc2o1)Nc1nc2c(s1)CCCC2	HNF4A DNA FP 55 (no result: TPT1 inh, IDE cell inh) | HNF4A confirm 48
Cc1cc(/C=C2/NC(=S)NC2=O)c(C)n1-c1cccnc1	HNF4A DNA FP 49 | HNF4A confirm 98
O=C(N/N=C/c1cc2ccccc2nc1Cl)/C(=C/c1cccs1)NC(=O)c1ccccc1	HNF4A DNA FP 47 | HNF4A confirm 50
O=C1[C@@H]2Cc3c([nH]c4ccccc34)C(c3cccc([N+](=O)[O-])c3)N2C(=O)CN1CCCO (stereo partly drawn)	none
Cc1cc(=O)oc2cc(NC(=O)c3cccc(F)c3)ccc12	CSN deneddyl inh 42, HNF4A DNA FP 41 | HNF4A confirm 35
CCOC(=O)c1sc(N)c(C#N)c1CSc1nc2ccc(C)cc2[nH]1	none
Cc1cc(=O)oc2cc(OCC(=O)c3ccc4c(c3)NC(=O)CO4)ccc12	CSN deneddyl inh 76, HNF4A DNA FP 161 | HNF4A confirm 46
CC(=O)c1cc2cccc(OC3(C)CCN(Cc4ccc(-c5ccccn5)cc4)C3)c2o1 (stereo not drawn)	none (no result: IDE act, TPT1 inh, IDE cell inh)
CCCCOCCCNC(=O)C[C@@H]1C[C@@]2(C(=O)OCC)CCC=C2N(Cc2cccc3ccccc23)C1=O	none (no result: IDE act, TPT1 inh, IDE cell inh)
O=C1C2C(C(=O)N1/N=C/c1ccc([N+](=O)[O-])o1)C1C=CC2C12CC2 (stereo not drawn)	none
COc1cc(/C=N/NC(=O)c2ccncc2)ccc1OCC(=O)Nc1ccccc1	none
Cc1ccc(-n2c(C)cc(/C=C3\SC(=O)NC3=O)c2C)cc1	none
CCOC(=O)C1CCN(C(=O)c2ccc3c(c2)C(=O)N(c2ccccc2C)C3=O)CC1	none
S=C(NCCCCN(Cc1ccc(Cl)cc1)c1ccc(Br)cn1)NCCCc1cnc[nH]1	none (no result: IDE act, TPT1 inh, IDE cell inh)
Cc1cc(C)n2nc(NCc3ccccc3)nc2n1	none
O=C(/C=C/c1ccc(OCCCF)cc1)Nc1ccnc(-c2cccnc2)n1	HNF4A DNA FP 36 | HNF4A confirm 52
Cc1cc(C)n2c(NCc3ccccc3)c(-c3cc4ccccc4o3)nc2n1	HNF4A DNA FP 61 (no result: IDE act, TPT1 inh, IDE cell inh) | HNF4A confirm 65
CCS(=O)(=O)Nc1cccc(C2=NN(S(=O)(=O)CC)C(c3ccccc3)C2)c1 (stereo not drawn)	HNF4A DNA FP 55 | HNF4A confirm 79
CCN(CC)c1ccc(/C=N\NC(N)=O)cc1	none
O=C(/C=C/c1ccc(O)cc1)c1ccccc1	none
O=C(Nc1ccc2oc(-c3ccncc3)nc2c1)c1ccc2c(c1)OCO2	CSN deneddyl inh 111, HNF4A DNA FP 66 | HNF4A confirm 169
O=S(=O)(c1ccc(Br)s1)N1CCN(c2ccc(F)cc2)CC1	none
Cc1nnc2sc(-c3ccc(NC(=O)c4ccc(-c5ccc(Cl)cc5Cl)o4)cc3)nn12	HNF4A DNA FP 103 | HNF4A confirm 46
CC(=O)Nc1ccc(S(=O)(=O)N2CCN(C(=O)C3COc4ccccc4O3)CC2)cc1 (stereo not drawn)	none
Cc1ccc(NC(=O)c2ccc(NCc3ccco3)c([N+](=O)[O-])c2)cc1Cl	HNF4A DNA FP 47 | HNF4A confirm 93
CCOC(=O)Cc1csc(SCC(=O)Nc2nccs2)n1	none
CN(c1cccc(F)c1)c1cc2c(c3c1ccn3C)C1CCC2O1 (stereo not drawn)	none (no result: IDE act, TPT1 inh, IDE cell inh)
O=C(NC1CCCC1)c1cccc2c1C(=O)c1ccc(N3CCCCC3)cc1S2(=O)=O	HNF4A DNA FP 52 (no result: TPT1 inh) | HNF4A confirm 54
CC(C)[C@H](NC(=O)OC(C)(C)C)c1cc(C(=O)N[C@@H](C)c2ccccc2)c(N)s1	HNF4A DNA FP 41 (no result: IDE act, TPT1 inh, IDE cell inh) | HNF4A confirm 37
NC(=O)N/N=C/c1sc(N2CCCCC2)nc1-c1cccs1	none
C=CCN1C(=O)/C(=C2/Sc3ccc(OC)cc3N2C)SC1=Nc1cccc(O)c1	HNF4A DNA FP 47 | HNF4A confirm 70
COc1ccc(C=NNc2ccc([N+](=O)[O-])cn2)cc1	HNF4A DNA FP 72 (no result: TPT1 inh, IDE cell inh) | HNF4A confirm 79
CCCCn1c(-c2csc(CC)c2)n[nH]c1=S	none
CN1CCS/C1=C\C=C1/SC(=S)N(CC(=O)O)C1=O	none (no result: TPT1 inh, IDE cell inh)
Cn1cc(C=O)c2cc(F)ccc21	none
CCN(CC)c1ccc(/C=C(\C#N)C(N)=O)cc1	HNF4A DNA FP 34 (no result: TPT1 inh, IDE cell inh) | HNF4A confirm 46
CC(OC(=O)CC1CC2CCC1C2)C(=O)Nc1ccc(N2CCOCC2)cc1 (stereo not drawn)	none
Cc1ccc(NC(=O)c2ccc(NCC3CCCO3)c([N+](=O)[O-])c2)cc1Cl (stereo not drawn)	CSN deneddyl inh 41, HNF4A DNA FP 37 | HNF4A confirm 54
COc1cc(/C=N/NC(=O)c2cccnc2)ccc1OCC(=O)Nc1ccccc1Cl	CSN deneddyl inh 146, HNF4A DNA FP 48 | HNF4A confirm 124
O=C1/C(=C/c2ccc(O)cc2)SC(=S)N1Cc1cccnc1	IDE cell inh 22, HNF4A DNA FP 51 | HNF4A confirm 61
CC(C)=CCc1cc([C@@H]2COc3c(ccc4c3C=CC(C)(C)O4)C2)c(O)cc1O	none
CSc1nc2ccc3nc(NC(=O)c4cccs4)sc3c2s1	CSN deneddyl inh 44, HNF4A DNA FP 62 | HNF4A confirm 40
O=C(Nc1ccc([N+](=O)[O-])cc1)C(Cc1ccccc1)N1C(=O)c2cccc3cccc(c23)C1=O (stereo not drawn)	HNF4A DNA FP 54 | HNF4A confirm 94
CCC1NC(=O)c2cc3ccccc3cc2-n2c1nc1cc(OC)c(OC)cc1c2=O (stereo not drawn)	none (no result: IDE act, TPT1 inh, IDE cell inh)
CN(C)c1ccc(/C=C/C(=O)c2ccc(O)cc2)cc1	none (no result: TPT1 inh, IDE cell inh)
CC1CCN(c2ccc3c(c2)S(=O)(=O)c2cccc(C(=O)NC4CCCCC4)c2C3=O)CC1	HNF4A DNA FP 40 (no result: TPT1 inh) | HNF4A confirm 40
O=[N+]([O-])c1ccc(C=NNc2ccccc2)cc1	HNF4A DNA FP 47 (no result: TPT1 inh, IDE cell inh) | HNF4A confirm 47
Cc1ccccc1CN1C(=O)CN(S(C)(=O)=O)CC1(C)C(=O)NCc1ccccc1 (stereo not drawn)	none (no result: IDE act, TPT1 inh, IDE cell inh)
